Results published in article PMC8327296 (Journal of medicinal chemistry, 2018).

How the values were obtained:
[1] = molecular target: T1, A1R (Homo sapiens, UniProt P30542); experiment: Competition radioligand binding, human A1R
T1 sequence (P30542 1-326): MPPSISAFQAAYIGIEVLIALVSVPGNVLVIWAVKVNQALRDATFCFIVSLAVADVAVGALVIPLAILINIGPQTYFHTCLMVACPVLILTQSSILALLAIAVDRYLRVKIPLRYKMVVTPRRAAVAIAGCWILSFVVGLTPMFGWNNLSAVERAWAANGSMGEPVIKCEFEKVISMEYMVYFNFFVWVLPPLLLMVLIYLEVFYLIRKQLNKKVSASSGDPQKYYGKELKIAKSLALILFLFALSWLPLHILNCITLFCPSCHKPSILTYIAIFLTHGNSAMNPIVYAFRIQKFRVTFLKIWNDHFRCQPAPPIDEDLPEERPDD
How it was run: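 Membranes from HEK293 cells expressing recombinant human A1R (DMEM, 10% FBS, 37 °C, 5% CO2), treated with adenosine deaminase 3 units/mL for 30 min at 37 °C. 20 μg protein per tube incubated 60 min at 25 °C in 50 mM Tris·HCl with 10 mM MgCl2, 0.5 nM [3H]8-cyclopentyl-1,3-dipropylxanthine and varied test compound. Nonspecific binding defined with 10 μM XAC. Bound ligand collected on GF/B filters and counted by scintillation. Ki by Cheng–Prusoff; mean ± SEM of 2–4 experiments in duplicate.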

[2] = molecular target: recombinant A2AR (human) (Homo sapiens, UniProt P29274); experiment: Competition radioligand binding, human A2AR; details: for inhibition at 1 µM: read-out: % inhib., A2A
Chain of recombinant A2AR (human) (P29274 whole entry): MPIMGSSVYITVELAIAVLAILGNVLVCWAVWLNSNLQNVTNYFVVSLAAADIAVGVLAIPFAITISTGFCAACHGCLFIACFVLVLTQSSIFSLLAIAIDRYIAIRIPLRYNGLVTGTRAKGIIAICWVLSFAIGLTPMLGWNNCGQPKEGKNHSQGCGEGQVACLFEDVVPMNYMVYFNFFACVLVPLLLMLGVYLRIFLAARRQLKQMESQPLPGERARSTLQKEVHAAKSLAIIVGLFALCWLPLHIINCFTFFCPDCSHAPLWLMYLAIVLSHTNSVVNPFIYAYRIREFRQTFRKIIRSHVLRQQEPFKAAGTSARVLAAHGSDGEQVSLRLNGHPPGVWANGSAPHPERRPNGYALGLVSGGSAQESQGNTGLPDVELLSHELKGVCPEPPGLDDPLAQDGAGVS
How it was run: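 Human A2AR expressed in HEK293 cells; membranes treated with adenosine deaminase 3 units/mL for 30 min at 37 °C. […] Nonspecific binding with 10 μM XAC. Filtration on GF/B, scintillation counting. Ki by Cheng–Prusoff, mean ± SEM of 2–4 experiments in duplicate.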

[3] = molecular target: T2, recombinant A2BR (human) (Homo sapiens, UniProt P29275); experiment: Competition radioligand binding, human A2BR
T2 sequence (P29275 1-332): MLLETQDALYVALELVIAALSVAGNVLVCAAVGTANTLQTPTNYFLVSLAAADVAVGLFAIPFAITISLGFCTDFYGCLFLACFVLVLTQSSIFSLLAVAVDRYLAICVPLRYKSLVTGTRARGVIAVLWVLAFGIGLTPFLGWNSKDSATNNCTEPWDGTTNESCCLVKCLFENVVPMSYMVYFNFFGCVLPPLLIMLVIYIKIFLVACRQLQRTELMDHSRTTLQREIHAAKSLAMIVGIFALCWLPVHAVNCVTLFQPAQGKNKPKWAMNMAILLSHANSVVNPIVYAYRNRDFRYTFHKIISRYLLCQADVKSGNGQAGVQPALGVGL
How it was run: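 Adenosine deaminase-treated membranes (3 units/mL, 30 min, 37 °C) of HEK293 cells carrying recombinant human A2BR. […] Nonspecific binding with 100 μM XAC. GF/B filtration, scintillation counting. Ki via Cheng–Prusoff, mean ± SEM of 2–4 experiments in duplicate.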

[4] = molecular target: T3, recombinant A3R (human) (Homo sapiens, UniProt P0DMS8); experiment: Competition radioligand binding, human A3R; details: for inhibition at 1 µM: read-out: % inhib., A3
T3 sequence (P0DMS8 1-318): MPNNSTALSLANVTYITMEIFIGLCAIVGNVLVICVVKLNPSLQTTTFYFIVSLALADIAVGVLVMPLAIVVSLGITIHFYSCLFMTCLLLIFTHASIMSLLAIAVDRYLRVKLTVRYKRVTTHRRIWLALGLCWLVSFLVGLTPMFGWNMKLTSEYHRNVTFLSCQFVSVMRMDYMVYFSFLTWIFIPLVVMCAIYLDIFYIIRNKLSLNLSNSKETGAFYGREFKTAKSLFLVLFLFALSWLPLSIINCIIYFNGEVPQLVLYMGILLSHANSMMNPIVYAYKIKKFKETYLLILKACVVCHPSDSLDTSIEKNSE

[5] = molecular target: T1, A1R; experiment: cAMP accumulation assay; format: cell-based; details: for Emax: HEK293, read-out: A1 functional efficacy (Emax %)
How it was run: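 HEK293 cells expressing A1R seeded at 1,000 cells/well on poly-D-lysine and kept overnight at 37 °C. Preincubated 30 min at 37 °C with adenosine deaminase 3 units/ml, rolipram 10 μM and the A2B antagonist PSB603 1 μM. Agonist applied 20 min, then forskolin 10 μM for 15 min at 37 °C. Cells lysed in 0.3% Tween-20 and cAMP measured by AlphaScreen. Emax relative to a reference agonist set at 100%.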

[6] = molecular target: T4, A1R, rat brain membranes (forebrain) (Rattus norvegicus, UniProt P25099); experiment: Competition radioligand binding, rat brain homogenates
T4 sequence (P25099 1-326): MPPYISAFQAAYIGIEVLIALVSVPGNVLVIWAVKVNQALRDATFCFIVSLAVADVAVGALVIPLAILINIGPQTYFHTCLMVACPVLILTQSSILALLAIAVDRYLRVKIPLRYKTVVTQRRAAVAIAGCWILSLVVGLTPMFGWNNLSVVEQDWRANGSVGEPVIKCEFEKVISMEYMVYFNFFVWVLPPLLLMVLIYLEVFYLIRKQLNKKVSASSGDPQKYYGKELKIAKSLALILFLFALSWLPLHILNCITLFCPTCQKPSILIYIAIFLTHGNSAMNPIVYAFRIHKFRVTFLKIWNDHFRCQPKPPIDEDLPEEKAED
How it was run: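 Rat forebrain homogenate incubated 60 min at 25 °C in 50 mM Tris·HCl with 10 mM MgCl2, 0.5 nM [3H]8-cyclopentyl-1,3-dipropylxanthine and varied test compound. Nonspecific binding defined with 10 μM XAC. Separation by GF/B filtration with 3 ice-cold buffer washes, then scintillation counting. IC50 converted to Ki by Cheng–Prusoff; mean ± SEM of 2–4 experiments in duplicate.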

[7] = molecular target: A2AR, rat brain membranes (striatum) (Rattus norvegicus, UniProt P30543); experiment: Competition radioligand binding, rat brain homogenates
Chain of A2AR, rat brain membranes (striatum) (P30543 whole entry): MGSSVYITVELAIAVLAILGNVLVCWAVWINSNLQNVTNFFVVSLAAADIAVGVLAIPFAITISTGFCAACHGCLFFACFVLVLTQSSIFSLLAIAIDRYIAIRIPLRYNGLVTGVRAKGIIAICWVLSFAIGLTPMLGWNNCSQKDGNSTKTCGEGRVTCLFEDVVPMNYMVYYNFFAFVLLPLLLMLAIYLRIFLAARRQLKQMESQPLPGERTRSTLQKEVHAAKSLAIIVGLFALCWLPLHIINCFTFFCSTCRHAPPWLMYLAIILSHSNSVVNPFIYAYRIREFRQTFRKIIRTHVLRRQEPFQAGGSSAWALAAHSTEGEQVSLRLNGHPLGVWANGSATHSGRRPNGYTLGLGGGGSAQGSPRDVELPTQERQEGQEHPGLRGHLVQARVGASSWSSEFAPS
How it was run: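 Rat striatum homogenate incubated 60 min at 25 °C in 50 mM Tris·HCl/10 mM MgCl2 with 0.8 nM [3H]ZM241385 and varied test compound. Nonspecific binding defined with 10 μM XAC. GF/B filtration with 3 ice-cold washes, then scintillation counting. Ki from IC50 by Cheng–Prusoff; mean ± SEM of 2–4 experiments in duplicate.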

[8] = Small animal PET, brain uptake in rats; format: in vivo, rat; details: 11C-labelled compound; for BBB permeability: rat pilot PET study; for standard uptake value (SUV), brain uptake: rat, whole brain, 10 min after intravenous administration
How it was run: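 Male Wistar rats (2–3 months, 318 ± 40 g) under 2–5% isoflurane, temperature held near 36.9 °C. After a 10 min transmission scan, 20.8–37.0 MBq 11C-labelled test compound in saline infused iv (tail vein or penile catheter, 600 μL/min). 90 min dynamic list-mode microPET, template coregistration, regional time-activity curves. Test–retest (n=3) 30 min later; blocking drugs given 10 min before the second injection.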

Row | SMILES | Ki [1] [nM] | Ki [3] [nM] | Emax [5] [%] | Ki [2] [nM] | Ki [4] [nM] | further results
1 | COc1ccc(-c2nc(SCc3cccc(C)n3)nc(N)c2C#N)cc1 [21a, 4-Amino-6-(4-methoxyphenyl)-2-(((6-methylpyridin-2-yl)methyl)thio)pyrimidine-5-carbonitrile] | 29 ± 0.1 | 305 ± 108 | -2 ± 3.5 | – | – | inhibition at 1 µM [2]: 32 ± 2%; inhibition at 1 µM [4]: 44 ± 3%
2 | COc1cccc(-c2nc(SCc3cccc(C)n3)nc(N)c2C#N)c1 [21b, 4-Amino-6-(3-methoxyphenyl)-2-(((6-methylpyridin-2-yl)methyl)thio)pyrimidine-5-carbonitrile] | 7.2 ± 2.4 | – | 3.4 ± 1.9 | – | – | inhibition at 1 µM [2]: 46 ± 1%; inhibition at 1 µM ([3]; read-out: % inhib., A2B): 35 ± 10%; inhibition at 1 µM [4]: 42 ± 11%
3 | COc1ccc(-c2nc(SCc3ncc[nH]3)nc(N)c2C#N)cc1 [21c, 2-(((1H-Imidazol-2-yl)methyl)thio)-4-amino-6-(4-methoxyphenyl)pyrimidine-5-carbonitrile] | 306 ± 17 | 237 ± 48 | 1.4 ± 3.1 | – | – | inhibition at 1 µM [4]: 51 ± 5%
4 | COc1cccc(-c2nc(SCc3ncc[nH]3)nc(N)c2C#N)c1 [21d, 2-(((1H-Imidazol-2-yl)methyl)thio)-4-amino-6-(3-methoxyphenyl)pyrimidine-5-carbonitrile] | 48 ± 2.8 | 208 ± 27 | 4.9 ± 3.3 | 554 ± 273 | 703 ± 50 | –
5 | Cc1cccc(CSc2nc(N)c(C#N)c(-c3cccc(O)c3)n2)n1 [21e, 4-Amino-6-(3-hydroxyphenyl)-2-(((6-methylpyridin-2-yl)methyl)thio)pyrimidine-5-carbonitrile] | 18 ± 2.1 | 126 ± 12 | 18 ± 3.3 | 93 ± 63 | 79 ± 9.4 | –
6 | N#Cc1c(N)nc(SCc2ncc[nH]2)nc1-c1cccc(O)c1 [21f, 2-(((1H-Imidazol-2-yl)methyl)thio)-4-amino-6-(3-hydroxyphenyl)pyrimidine-5-carbonitrile] | 110 ± 31 | 38 ± 7.3 | 41 ± 6.1 | 96 ± 13.3 | 112 ± 14 | –
7 | COc1ccc(-c2c(C#N)c(N)nc(SCc3cccc(C)n3)c2C#N)cc1 [22a, 2-Amino-4-(4-methoxyphenyl)-6-(((6-methylpyridin-2-yl)methyl)thio)pyridine-3,5-dicarbonitrile] | 2.9 ± 0.7 | 30 ± 2.5 | -0.06 ± 3.3 | 35 ± 19 | 701 ± 244 | –
8 | COc1cccc(-c2c(C#N)c(N)nc(SCc3cccc(C)n3)c2C#N)c1 [22b, 2-Amino-4-(3-methoxyphenyl)-6-(((6-methylpyridin-2-yl)methyl)thio)pyridine-3,5-dicarbonitrile] | 0.49 ± 0.06 | 75 ± 30 | 16 ± 2.3 | 71 ± 25 | – | inhibition at 1 µM [4]: 42 ± 11%; Ki [6]: 0.21 nM; Ki [7]: 52 nM; EC50 [5]: 1 nM
9 | Cc1cccc(CSc2nc(N)c(C#N)c(-c3cccc(O)c3)c2C#N)n1 [22e, 2-Amino-4-(3-hydroxyphenyl)-6-(((6-methylpyridin-2-yl)methyl)thio)pyridine-3,5-dicarbonitrile] | 3.5 ± 1.3 | 24 ± 16 | 109 ± 7.8 | 15 ± 3.1 | 74 ± 3.4 | –
10 | CC(=O)Nc1ccc(-c2c(C#N)c(N)nc(SCc3cccc(C)n3)c2C#N)cc1 [22g, N-(4-(2-Amino-3,5-dicyano-6-(((6-methylpyridin-2-yl)methyl)thio)pyridin-4-yl)phenyl)acetamide] | 53 ± 18 | 1.2 ± 0.2 | 122 ± 5.2 | 2.8 ± 0.1 | 22 ± 6.7 | –
11 | CSc1nc(N)c(C#N)c(-c2ccc(NC(C)=O)cc2)c1C#N [compound 12, N-(4-(2-Amino-3,5-dicyano-6-(methylthio)pyridin-4-yl)phenyl)acetamide] | – | – | – | – | – | BBB permeability [8]: poor BBB permeability
12 | CSc1nc(N)c(C#N)c(-c2ccc(NC(C)=O)cc2)n1 [compound 13, N-(4-(6-Amino-5-cyano-2-(methylthio)pyrimidin-4-yl)phenyl)acetamide] | – | – | – | – | – | BBB permeability [8]: poor BBB permeability
13 | COc1ccc(-c2c(C#N)c(N)nc(SC)c2C#N)cc1 [compound 14, 2-Amino-4-(4-methoxyphenyl)-6-(methylthio)pyridine-3,5-dicarbonitrile] | – | – | – | – | – | standard uptake value (SUV), brain uptake [8]: ~ 3 g/mL
14 | COc1ccc(-c2nc(SC)nc(N)c2C#N)cc1 [compound 15, 4-Amino-6-(4-methoxyphenyl)-2-(methylthio)pyrimidine-5-carbonitrile] | – | – | – | – | – | standard uptake value (SUV), brain uptake [8]: ~ 3 g/mL
